In data set [1] the test system is Staphylococcus epidermidis. Nature of the data set: Antibacterial activity against Staphylococcus epidermidis ATCC 35547 after 16 to 20 hrs by broth microdilution method. Type of data set: functional.
For data set [2], the system named is Staphylococcus haemolyticus. The experiment in a line: Antibacterial activity against Staphylococcus haemolyticus ATCC 29970 after 16 to 20 hrs by broth microdilution method. Type of data set: functional.
Data set [3] deals with Streptococcus oralis. Nature of the data set: Antibacterial activity against Streptococcus oralis ATCC 9811 after 16 to 20 hrs by broth microdilution method. Type of data set: functional.
Data set [4] has as its system Streptococcus pyogenes. The experiment in a line: Antibacterial activity against Streptococcus pyogenes ATCC 49399 after 16 to 20 hrs by broth microdilution method. Type of data set: functional.
Data set [5] relates to Bacillus cereus. Nature of the data set: Antibacterial activity against Bacillus cereus ATCC 13061 after 16 to 20 hrs by broth microdilution method. It counts as functional.
For data set [6], the system named is Bacillus licheniformis. The experiment in a line: Antibacterial activity against Bacillus licheniformis ATCC 12759 after 16 to 20 hrs by broth microdilution method. It counts as functional. In general terms: Dilution methods test growth across graded concentrations, often in twofold steps.
Data set [7] concerns Enterococcus faecalis. Nature of the data set: Antibacterial activity against Enterococcus faecalis ATCC 29212 after 16 to 20 hrs by broth microdilution method. It counts as functional.
Data set [8] relates to Enterococcus faecalis. The experiment in a line: Antibacterial activity against vancomycin-susceptible Enterococcus faecalis 201 clinical isolate after 16 to 20 hrs by broth microdilution method. Type of data set: functional.
The test system of data set [9] is Enterococcus faecalis. Nature of the data set: Antibacterial activity against vancomycin-resistant Enterococcus faecalis 99 clinical isolate after 16 to 20 hrs by broth microdilution method. It counts as functional.
In data set [10] the test system is Enterococcus faecium. Nature of the data set: Antibacterial activity against vancomycin-susceptible Enterococcus faecium 119-39A clinical isolate after 16 to 20 hrs by broth microdilution method. Type of data set: functional.
Data set [11] has as its system Enterococcus faecium. The experiment in a line: Antibacterial activity against Enterococcus faecium NCTC 7171 after 16 to 20 hrs by broth microdilution method. It counts as functional.
Data set [12] in a line: Plasma protein binding in human at 10 uM after 6 hrs by equilibrium dialysis assay. Type of data set: ADME, cell-free. In general terms: Equilibrium dialysis compares concentrations on both sides of a semipermeable membrane.
Data set [13] relates to HepG2. Nature of the data set: Cytotoxicity against human HepG2 cells assessed as cell viability after 16 hrs by XTT assay. Type of data set: cell-based. The note with it: HepG2, 16 h. The procedure, abridged:
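HepG2 cells were run in triplicate in an XTT viability assay. IC50 was derived from the concentration–response data.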
For orientation: Tetrazolium assays rely on reduction of a dye to a coloured formazan, in cell work by metabolically active cells.

The test system of data set [14] is Staphylococcus aureus. Nature of the data set: Antibacterial activity against methicillin-sensitive Staphylococcus aureus ATCC 29213 after 16 to 20 hrs by broth microdilution method. It counts as functional.
The subject of data set [15] is Staphylococcus aureus. The experiment in a line: Antibacterial activity against mecA-positive, methicillin/oxacillin/tetracycline-resistant and vancomycin/linezolid susceptible Staphylococcus aureus COL after 16 to 20 hrs by broth microdilution method. It counts as functional.
Data set [16] relates to Staphylococcus aureus. Nature of the data set: Antibacterial activity against mecA-positive, ciprofloxacin/gentamicin/oxacillin/penicillin/linezolid-resistant Staphylococcus aureus NRS119 after 16 to 20 hrs by broth microdilution method. It counts as functional.
In data set [17] the test system is Staphylococcus aureus. Nature of the data set: Antibacterial activity against mecA-positive, ciprofloxacin/gentamicin/oxacillin/penicillin/linezolid-resistant Staphylococcus aureus NRS120 after 16 to 20 hrs by broth microdilution method. It counts as functional.
Data set [18] concerns Staphylococcus aureus. The experiment in a line: Antibacterial activity against vancomycin/methicillin-resistant Staphylococcus aureus VRS1 clinical isolate after 16 to 20 hrs by broth microdilution method. Type of data set: functional.
Data set [19] deals with Enterococcus faecium. Nature of the data set: Antibacterial activity against vancomycin-resistant Enterococcus faecium 106 clinical isolate after 16 to 20 hrs by broth microdilution method.
For data set [20], the system named is Staphylococcus aureus. The experiment in a line: Antibacterial activity against vancomycin/methicillin-resistant Staphylococcus aureus VRS2 clinical isolate after 16 to 20 hrs by broth microdilution method. Type of data set: functional.
Data set [21] concerns Staphylococcus aureus. The experiment in a line: Antibacterial activity against mecA-positive, methicillin/oxacillin/tetracycline-resistant and vancomycin/linezolid susceptible Staphylococcus aureus ATCC 27660 after 16 to 20 hrs by broth microdilution method. Type of data set: functional.
Data set [22] can be described thus: Plasma protein binding in human by equilibrium dialysis assay.
Data set [23] relates to Staphylococcus aureus. The experiment in a line: Antibacterial activity against methicillin-resistant Staphylococcus aureus ATCC 27660 in po dosed ICR mouse peritonitis infection model assessed as survival rate administered at 1 hr post infection. Type of data set: functional. The note with it: ATCC 27660, po. The procedure, abridged:
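Female ICR mice, 6–8 weeks, given 0.5 mL ip of S. aureus (final 5×10^7 cfu/mL in 5% mucin). Six mice per dose level; a single oral dose at 1 h post-infection.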

Converted amounts (≈) assume the structure as drawn.

As a reminder, the MIC is the lowest concentration that inhibits growth of the organism. A high value points to a less susceptible organism. In general, IC50 refers to the point on the concentration scale where inhibition reaches its midpoint. The term fraction unbound denotes free concentration divided by total concentration. The ED50 is the dose at which the effect has come halfway, by size or by number of responders.

With `Fc1ccc(Oc2ccc(-c3noc(-c4n[nH]cc4Cl)n3)cc2)cc1`, the MIC in [1], in [2], in data set [3], in data set [4], in data set [5] and in [6] was greater than 128 µg/mL throughout. Besides, the MIC in data set [7] is greater than 128 µg/mL; in data set [8], greater than 128 µg/mL; in data set [9] it was greater than 128 µg/mL; in data set [10], greater than 128 µg/mL; in data set [11] it was 32 µg/mL (≈ 89.7 µM); in [14], 1 µg/mL (≈ 2.8 µM). For the same compound, the minimum inhibitory concentration (MIC) is greater than 128 µg/mL in data set [15]; 2 µg/mL (≈ 5.61 µM) in data set [16]; 64 µg/mL (≈ 179 µM) in data set [17]; 1 µg/mL (≈ 2.8 µM) in data set [18]; greater than 128 µg/mL in data set [19]. The same compound registered a PPB in data set [12] of 94.5%. For the same compound, the 50% inhibitory concentration (IC50) in data set [13] was 18.2 µg/mL (≈ 51 µM).

For the compound `CC(C)Nc1c[nH]nc1-c1nc(-c2ccc(Oc3ccc(C(F)(F)F)cc3)cc2)no1`, the MIC in data set [20] is 4 µg/mL (≈ 9.32 µM); in [1], greater than 128 µg/mL; in data set [2], greater than 128 µg/mL; in data set [3], greater than 128 µg/mL; in data set [4], greater than 128 µg/mL; in [5], greater than 128 µg/mL. Further, the minimal inhibitory concentration (MIC) in [6] is greater than 128 µg/mL; in data set [7], greater than 128 µg/mL; in data set [8], greater than 128 µg/mL; in data set [9], greater than 128 µg/mL; in data set [10], greater than 128 µg/mL; in [11], 32 µg/mL (≈ 74.5 µM). Also, the MIC in data set [14] was 0.5 µg/mL (≈ 1.16 µM); in data set [21], 0.5 µg/mL (≈ 1.16 µM); in data set [15] it was greater than 128 µg/mL; in data set [16], 2 µg/mL (≈ 4.66 µM); in data set [17] it was greater than 128 µg/mL; in data set [18], 1 µg/mL (≈ 2.33 µM). The same compound gave an MIC in data set [19] greater than 128 µg/mL. The compound also showed a PPB in [12] of 91.6%. For the same compound, in data set [13], the IC50 worked out at 3.9 µg/mL (≈ 9.08 µM).

Regarding `C#Cc1c[nH]nc1-c1nc(-c2ccc(Oc3ccc(C(F)(F)F)cc3)cc2)no1`, the MIC in data set [20] is 0.5 µg/mL (≈ 1.26 µM); in data set [1], greater than 128 µg/mL; in [2], greater than 128 µg/mL; in data set [3] it was greater than 128 µg/mL; in data set [4] it was greater than 128 µg/mL; in data set [5], greater than 128 µg/mL. Moreover, the minimal inhibitory concentration (MIC) in data set [6], in data set [7], in [8], in data set [9], in data set [10] and in data set [11] was greater than 128 µg/mL throughout. The MIC was 0.25 µg/mL (≈ 0.631 µM) in data set [14]; 0.5 µg/mL (≈ 1.26 µM) in data set [21]; greater than 128 µg/mL in [15]; 32 µg/mL (≈ 80.7 µM) in data set [16]; greater than 128 µg/mL in data set [17]; 1 µg/mL (≈ 2.52 µM) in [18]. Also, the MIC in data set [19] is greater than 128 µg/mL. For the same compound, the PPB in [12] was 96.4%. Besides, the IC50 in data set [13] worked out at 9.8 µg/mL (≈ 24.7 µM).

In the case of `CN[C@H](CC(C)C)C(=O)N[C@H]1C(=O)N[C@@H](CC(N)=O)C(=O)N[C@H]2C(=O)N[C@H]3C(=O)N[C@H](C(=O)N[C@H](C(=O)O)c4cc(O)cc(O)c4-c4cc3ccc4O)[C@H](O)c3ccc(c(Cl)c3)Oc3cc2cc(c3O[C@@H]2O[C@H](CO)[C@@H](O)[C@H](O)[C@H]2O[C@H]2C[C@](C)(N)[C@H](O)[C@H](C)O2)Oc2ccc(cc2Cl)[C@H]1O` [VANCOMYCIN], the MIC in data set [1] is 16 µg/mL (≈ 11 µM); in [4], 0.6 µg/mL (≈ 0.414 µM); in data set [7], 2 µg/mL (≈ 1.38 µM); in data set [19], 256 µg/mL (≈ 177 µM).

In data set [22], `Cc1onc(-c2ccccc2)c1C(=O)N[C@@H]1C(=O)N2[C@@H]1SC(C)(C)[C@@H]2C(=O)O` [OXACILLIN] displayed a fraction unbound of less than 0.09.

In [22], `CO[C@H]1/C=C/O[C@@]2(C)Oc3c(C)c(O)c4c(O)c(c(/C=N/N5CCN(C)CC5)c(O)c4c3C2=O)NC(=O)/C(C)=C\C=C\[C@H](C)[C@H](O)[C@@H](C)[C@@H](O)[C@@H](C)[C@H](OC(C)=O)[C@@H]1C` [RIFAMPIN] had a free fraction (fraction unbound) of less than 0.09.

For the compound `CC(=O)NC[C@H]1CN(c2ccc(N3CCOCC3)c(F)c2)C(=O)O1` [LINEZOLID], the minimum inhibitory concentration (MIC) in data set [1] was 1 µg/mL (≈ 2.96 µM); in data set [2] it was 2 µg/mL (≈ 5.93 µM); in data set [3], 1 µg/mL (≈ 2.96 µM); in data set [4], 1 µg/mL (≈ 2.96 µM); in data set [5] it was 1 µg/mL (≈ 2.96 µM); in [6], 1 µg/mL (≈ 2.96 µM). Moreover, the minimum inhibitory concentration (MIC) in data set [10] is 2 µg/mL (≈ 5.93 µM); in data set [11], 2 µg/mL (≈ 5.93 µM); in data set [16] it was 32 µg/mL (≈ 94.9 µM); in [17] it was 32 µg/mL (≈ 94.9 µM); in data set [19], 1 µg/mL (≈ 2.96 µM). In addition, in data set [23], the ED50 came to 2.8 mg/kg.

For the compound `FC(F)(F)c1ccc(Oc2ccc(-c3noc(-c4n[nH]cc4Cl)n3)cc2)cc1`, the minimal inhibitory concentration (MIC) was 0.5 µg/mL (≈ 1.23 µM) in data set [20]; greater than 128 µg/mL in data set [1]; greater than 128 µg/mL in data set [2]; greater than 128 µg/mL in [3]; greater than 128 µg/mL in data set [4]; greater than 128 µg/mL in data set [5]. Besides, the minimal inhibitory concentration (MIC) is greater than 128 µg/mL in data set [6]; greater than 128 µg/mL in [7]; greater than 128 µg/mL in data set [8]; greater than 128 µg/mL in data set [9]; greater than 128 µg/mL in [10]; 16 µg/mL (≈ 39.3 µM) in data set [11]. In addition, the MIC is 2 µg/mL (≈ 4.92 µM) in [21]; greater than 128 µg/mL in data set [15]; 64 µg/mL (≈ 157 µM) in [17]; 1 µg/mL (≈ 2.46 µM) in data set [18]; greater than 128 µg/mL in data set [19]. This compound displayed a PPB in [12] of 97.8%. Moreover, the IC50 in data set [13] was 24.1 µg/mL (≈ 59.3 µM).

In data set [14], `Oc1ccc(-c2nc(-c3ccc(Oc4ccc(F)cc4)cc3)no2)cc1O` displayed a minimal inhibitory concentration (MIC) of 4 µg/mL (≈ 11 µM).

`Nc1c[nH]c(-c2nc(-c3ccc(Oc4ccc(F)cc4)cc3)no2)c1` returned an MIC in [14] of no less than 128 µg/mL.

Compound `O=C(Nc1c[nH]nc1-c1nc(-c2ccc(Oc3ccc(C(F)(F)F)cc3)cc2)no1)c1ccccc1` displayed a minimum inhibitory concentration (MIC) in data set [14] of no less than 128 µg/mL.

Consider `FC(F)(F)c1ccc(Oc2ccc(-c3noc(-c4n[nH]cc4NC4CCCC4)n3)cc2)cc1`, for which the minimal inhibitory concentration (MIC) in data set [14] was no less than 128 µg/mL.

On to `[O-][n+]1ccc(-c2nc(-c3ccc(Oc4ccccc4)cc3)no2)cc1`, for which the MIC in data set [14] is no less than 128 µg/mL.

In data set [14], `COc1cc(-c2nc(-c3ccc(Oc4ccccc4)cc3)no2)ccc1N` had a minimum inhibitory concentration (MIC) of no less than 128 µg/mL.

`O=[N+]([O-])c1cc(-c2nc(-c3ccc(Oc4ccc(F)cc4)cc3)no2)ccc1O`: in [14], the MIC is no less than 128 µg/mL.

(Values after ChEMBL document CHEMBL3407479, “Structure-activity relationship for the oxadiazole class of antibiotics” (J Med Chem, 2015).)
